Assay results published in ChEMBL document CHEMBL1158774, “Collagenase inhibitory quinic acid esters from Ipomoea pes-caprae” (J Nat Prod, 2005).

Assay: Inhibition of collagenase type 5
How it was run: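 Collagenase type V ([…]) with a 20 µg/mL enzyme solution is preincubated with samples in 4% MeOH at 37 °C for 10 min. Fluorogenic substrate MOCAc-Pro-Leu-Gly-Leu-A2pr(Dnp)-Ala-Arg-NH2 (5 µM solution) is then added. Fluorescence (ex 320, em 405 nm) is read during 1 h at 37 °C. Phosphoramidon is the positive control.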

| Structure (SMILES) | IC50 [µM] |
| --- | --- |
| COC(=O)[C@]1(O)C[C@@H](OC(=O)/C=C/c2ccc(O)c(O)c2)[C@@H](O)[C@H](OC(=O)/C=C/c2ccc(O)c(O)c2)C1 | 5.8 |
| O=C(O)/C=C/c1ccc(O)c(O)c1 [CAFFEIC ACID] | 82.7 |
| O=C(O)[C@]1(O)C[C@@H](O)[C@@H](O)[C@H](O)C1 [QUINIC ACID] | > 500 |
| COC(=O)[C@]1(O)C[C@@H](O)[C@@H](OC(=O)/C=C/c2ccc(O)c(O)c2)[C@H](OC(=O)/C=C/c2ccc(O)c(O)c2)C1 | 26.6 |
| CC(C)C[C@H](NP(=O)(O)O[C@@H]1O[C@@H](C)[C@H](O)[C@@H](O)[C@H]1O)C(=O)N[C@@H](Cc1c[nH]c2ccccc12)C(=O)O [PHOSPHORAMIDON] | 0.6 |

The next lines start with the values.

| IC50 [µM] | Structure (SMILES) |
| --- | --- |
| 14.2 | O=C(/C=C/c1ccc(O)c(O)c1)O[C@@H]1[C@H](OC(=O)/C=C/c2ccc(O)cc2)C[C@@](OC(=O)/C=C/c2ccc(O)cc2)(C(=O)O)C[C@H]1OC(=O)/C=C/c1ccc(O)c(O)c1 |
| 23.6 | O=C(/C=C/c1ccc(O)c(O)c1)O[C@@H]1C[C@](O)(C(=O)O)C[C@@H](OC(=O)/C=C/c2ccc(O)c(O)c2)[C@H]1O |
| 19.1 | O=C(/C=C/c1ccc(O)c(O)c1)O[C@@H]1C[C@](O)(C(=O)O)C[C@@H](OC(=O)/C=C/c2ccc(O)c(O)c2)[C@H]1OC(=O)/C=C/c1ccc(O)cc1 |
| 37.2 | O=C(/C=C/c1ccc(O)c(O)c1)O[C@@H]1[C@H](O)C[C@@](O)(C(=O)O)C[C@H]1OC(=O)/C=C/c1ccc(O)c(O)c1 |
| 16.2 | COC(=O)[C@@]1(O)C[C@@H](O)[C@H](OC(=O)/C=C/c2ccc(O)c(O)c2)[C@H](OC(=O)/C=C/c2ccc(O)c(O)c2)C1 [3,4-O-TRANS-CAFFEOYLQUINIC ACID METHYL ESTER] |
